Several values for one entry are separate records, joined by “and”; a condition that tells them apart may be missing. Equal entries are not always repeated.
Molecular target: Scavenger receptor class B member 1 (Mus musculus) (UniProt Q61009)
Experiment: inhibition of HDL lipid transfer via mSR-BI – ldlA[mSR-BI] CHO cells, powder samples, set 2, dose response (AID 588392)
Conditions: DiI-HDL uptake fluorescence, 3 h;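 active = compounds lowering labeled HDL uptake with a fitted AC50 at most ten times their top tested dose (actives reach about 20 µM in these data); inconclusive = flat partial inhibition of 30 to 70 percent, or poor fit; inactive = the rest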
Summary of the method: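 Assay system: ldlA[mSR-BI] CHO cells, LDL receptor-deficient, overexpressing murine SR-BI. Probe or stimulus: DiI-labeled HDL, 10 µg/mL final. Doses: compounds delivered by pin transfer. Timing: cell plating overnight before assay, 3 h DiI-HDL uptake at 37 °C. Signal: cellular DiI fluorescence, excitation 550 nm, emission 595 nm, bottom read.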

Sequence of Scavenger receptor class B member 1 (Mus musculus) (Q61009 whole entry, looked up): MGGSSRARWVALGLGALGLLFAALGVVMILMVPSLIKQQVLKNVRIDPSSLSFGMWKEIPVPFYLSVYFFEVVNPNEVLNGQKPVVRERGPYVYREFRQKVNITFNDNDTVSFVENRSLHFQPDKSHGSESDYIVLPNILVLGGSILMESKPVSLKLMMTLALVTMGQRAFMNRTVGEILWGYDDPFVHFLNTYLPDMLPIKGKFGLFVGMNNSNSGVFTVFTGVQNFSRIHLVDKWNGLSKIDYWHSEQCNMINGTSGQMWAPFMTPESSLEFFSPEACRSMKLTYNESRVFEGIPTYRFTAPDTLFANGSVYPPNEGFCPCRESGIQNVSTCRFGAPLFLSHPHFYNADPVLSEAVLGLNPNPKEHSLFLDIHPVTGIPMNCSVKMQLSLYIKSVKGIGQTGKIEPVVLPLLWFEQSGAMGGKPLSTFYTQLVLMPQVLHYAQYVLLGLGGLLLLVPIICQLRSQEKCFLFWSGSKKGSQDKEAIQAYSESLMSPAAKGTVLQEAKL

AC50, active:
COc1ccc(-c2nnn(CC(=O)N(C3CCCCC3)C(C)C(=O)NC3CCCC3)n2)cc1OC (centres undefined) 72.5 nM
O=C(CN(C(=O)Cn1nnc(-c2ccc3c(c2)OCO3)n1)C1CCCCC1)NC1CCCC1 12.6 nM
O=C(Nc1nc(-c2ccc3c(c2)CCN3)cs1)c1ccco1 44.7 nM
CS(=O)(=O)N1CCc2cc(-c3csc(NC(=O)c4ccco4)n3)ccc21 386 nM
CC(C(=O)NC1CCCC1)N(C(=O)Cn1nnc(-c2ccccc2Cl)n1)C1CCCCC1 (centres undefined) 3810 nM
COc1ccc(-c2cc(CC(=O)N(C3CCCCC3)C(C)C(=O)NC3CCCC3)no2)cc1OC (centres undefined) 15.4 nM
CCC(=O)N1CCc2cc(-c3csc(NC(=O)c4ccco4)n3)ccc21 53.7 nM
CCC(=O)N1CCc2cc(-c3cnc(NC(C)=O)[nH]3)ccc21 1700 nM
CCCCCCC1CCC/C1=N\NC(N)=S (centres undefined) 7.1 nM
Cc1ccc(-c2nnn(CC(=O)N(C3CCCCC3)C(C)C(=O)NC3CCCC3)n2)cc1 (centres undefined) 493 nM
CC(C(=O)NC1CCCC1)N(C(=O)Cn1nnc(-c2ccc(F)cc2)n1)C1CCCCC1 (centres undefined) 125 nM
CCC(=O)N1CCc2cc(-c3csc(NC(=O)c4cccc(OC(F)(F)F)c4)n3)ccc21 40.8 nM
CC(C(=O)NC1CCCC1)N(C(=O)Cn1nnc(-c2ccc3c(c2)OCO3)n1)C1CCCCC1 (centres undefined) 24.3 nM
CC(C)C(=O)N1CCc2cc(-c3csc(NC(=O)c4ccco4)n3)ccc21 238 nM
COc1cccc(-c2nnn(CC(=O)N(C3CCCCC3)C(C)C(=O)NC3CCCC3)n2)c1 (centres undefined) 180 nM
O=C(Nc1nc(-c2ccc3c(c2)CCN3C(=O)C2CC2)cs1)c1ccco1 186 nM
CCC(=O)N1CCc2cc(-c3csc(NC(=O)c4cccc(OC)c4)n3)ccc21 39.9 nM
COc1ccc(-c2nnn(CC(=O)N(CC(=O)NC3CCCC3)C3CCCCC3)n2)cc1OC 8.98 nM
CC(C(=O)NC1CCCC1)N(C(=O)Cn1nnc(-c2ccc(Cl)cc2)n1)C1CCCCC1 (centres undefined) 275 nM
CCC(=O)N1CCc2cc(-c3csc(NC(=O)c4cc(OC)cc(OC)c4)n3)ccc21 4.33 nM
CC(C(=O)NC1CCCC1)N(C(=O)Cn1nnc(-c2ccccc2F)n1)C1CCCCC1 (centres undefined) 617 nM
CCC(=O)N1CCc2cc(-c3csc(NC(=O)c4cccc(OC)n4)n3)ccc21 528 nM
COC(=O)N1CCc2cc(-c3csc(NC(=O)c4ccco4)n3)ccc21 6840 nM
CCC(=O)N1CCc2cc(-c3cnc(NC(=O)c4ccco4)[nH]3)ccc21 10100 nM
CCC(=O)N1CCc2cc(-c3coc(NC(=O)c4ccco4)n3)ccc21 18900 nM
CCC(=O)N1CCc2cc(-c3coc(N)n3)ccc21 20000 nM
CC(C(=O)NC1CCCC1)N(C(=O)Cn1nnc(-c2cccc(F)c2)n1)C1CCCCC1 (centres undefined) 379 nM
CCC(=O)N1CCc2cc(-c3csc(NC(=O)c4ccc(F)c(OC)c4)n3)ccc21 38 nM
C[C@@H]1CN([C@H](C)CO)C(=O)c2cc(NC(=O)Cc3cn(C)c4ccccc34)ccc2O[C@H]1CN(C)S(=O)(=O)c1ccc(Cl)cc1 81 nM and 268 nM

Reference: PubChem BioAssay AID588392 (Broad Institute, 2011)
